Calls of active or inactive are those of the source. The rule behind the calls is not given here.
Assays:
[1] = target: T1, C3a anaphylatoxin chemotactic receptor (Homo sapiens, UniProt Q16581); assay: Agonist activity against C3AR in HMDMs assessed as increase in intracellular calcium release by Fluo-3 AM dye based FLIPR assay relative to 1 uM C3a
T1 sequence (Q16581 whole entry): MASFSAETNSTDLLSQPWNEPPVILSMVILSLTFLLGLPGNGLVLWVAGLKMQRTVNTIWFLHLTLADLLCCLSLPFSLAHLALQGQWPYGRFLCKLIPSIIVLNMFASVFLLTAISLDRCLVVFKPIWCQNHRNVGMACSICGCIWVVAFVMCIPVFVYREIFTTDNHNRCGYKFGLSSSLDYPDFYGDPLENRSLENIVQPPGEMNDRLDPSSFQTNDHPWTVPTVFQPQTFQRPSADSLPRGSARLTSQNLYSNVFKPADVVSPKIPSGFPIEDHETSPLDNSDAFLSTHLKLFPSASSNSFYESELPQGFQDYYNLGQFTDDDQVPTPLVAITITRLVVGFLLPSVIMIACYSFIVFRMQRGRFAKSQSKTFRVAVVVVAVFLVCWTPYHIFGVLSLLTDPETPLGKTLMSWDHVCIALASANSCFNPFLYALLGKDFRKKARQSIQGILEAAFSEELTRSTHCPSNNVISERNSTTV

[2] = target: T1, C3a anaphylatoxin chemotactic receptor; assay: Displacement of [125I]-C3a from C3AR in HMDMs by scintillation counting method
[3] = target: T2, C3a anaphylatoxin chemotactic receptor (Homo sapiens) (UniProt Q16581); assay: Agonist activity against C3AR in HMDMs assessed as increase in intracellular calcium release up to 100 uM by Fluo-3 AM dye based FLIPR assay; assay type: functional, cell-based
T2 sequence (whole entry): T1 sequence (Q16581 whole entry)
How it was run: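 Overnight-plated HMDMs (5 × 10^4/well) loaded with 4 μM Fluo-3 AM for 1 h at 37 °C, washed into HBSS with 2.5 mM probenecid, 20 mM HEPES, pH 7.4; compound range added and Ca2+ fluorescence read ≥60 s (495/520 nm) by FLIPR.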

[4] = target: T1, C3a anaphylatoxin chemotactic receptor; assay: Antagonist activity against C3AR in HMDMs assessed as inhibition of C3a-induced intracellular calcium release by Fluo-3 AM dye based FLIPR assay
[5] = target: T2, C3a anaphylatoxin chemotactic receptor (Homo sapiens)
[6] = target: T2, C3a anaphylatoxin chemotactic receptor (Homo sapiens); remark: listed apart in the source
[7] = target: T3, C5a anaphylatoxin chemotactic receptor 1 (Homo sapiens) (UniProt P21730); assay: Displacement of [125I]-C5a from C5AR in HMDMs 20 uM by scintillation counting method
T3 sequence (whole entry): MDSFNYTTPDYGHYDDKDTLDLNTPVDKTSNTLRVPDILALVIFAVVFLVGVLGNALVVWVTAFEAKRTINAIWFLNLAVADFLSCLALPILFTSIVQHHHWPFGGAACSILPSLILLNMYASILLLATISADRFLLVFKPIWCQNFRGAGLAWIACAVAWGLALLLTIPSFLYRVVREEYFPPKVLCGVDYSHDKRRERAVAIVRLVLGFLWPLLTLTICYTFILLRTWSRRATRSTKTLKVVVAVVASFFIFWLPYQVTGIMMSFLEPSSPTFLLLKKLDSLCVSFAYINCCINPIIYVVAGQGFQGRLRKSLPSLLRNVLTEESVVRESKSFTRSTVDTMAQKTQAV

[8] = target: T2, C3a anaphylatoxin chemotactic receptor (Homo sapiens); assay: Agonist activity against C3AR in HMDMs assessed as increase in CCL3 mRNA expression at 300 nM incubated for 30 mins by qRT-PCR method
How it was run: (§1)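 HMDMs (CSF-differentiated CD14+ blood monocytes, day 7) seeded at 1 × 10^6 mL−1 and adhered overnight, then stimulated 30 min at 0.3 μM. RNA extracted; qRT-PCR normalized to 18S rRNA; fold change relative to untreated control; mean ± SEM of three independent experiments.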

[9] = target: T2, C3a anaphylatoxin chemotactic receptor (Homo sapiens); assay: Agonist activity against C3AR in HMDMs assessed as increase in CCL3 mRNA expression at 300 nM incubated for 30 mins in presence of 30 mins pre-treatment with 10 uM (2-(2,2-Diphenylethoxy)acetyl)-L-arginine by qRT-PCR method
How it was run: (§2)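 HMDMs seeded at 1 × 10^6 mL−1, adhered overnight, pretreated with C3aR antagonist (10 μM, 30 min), then stimulated 30 min at 0.3 μM. RNA extracted; qRT-PCR normalized to 18S rRNA; fold change relative to untreated control; mean ± SEM, three independent experiments.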

[10] = target: T2, C3a anaphylatoxin chemotactic receptor (Homo sapiens); assay: Agonist activity against C3AR in HMDMs assessed as increase in TNFalpha mRNA expression at 300 nM incubated for 30 mins by qRT-PCR method; how it was run: as §1
[11] = target: T2, C3a anaphylatoxin chemotactic receptor (Homo sapiens); assay: Agonist activity against C3AR in HMDMs assessed as increase in TNFalpha mRNA expression at 300 nM incubated for 30 mins in presence of 30 mins pre-treatment with 10 uM (2-(2,2-Diphenylethoxy)acetyl)-L-arginine by qRT-PCR method; how it was run: as §2
[12] = target: T2, C3a anaphylatoxin chemotactic receptor (Homo sapiens); assay: Agonist activity against C3AR in C3a desensitized HMDMs assessed as increase in intracellular calcium release at 10 uM added 5 mins post C3a-induced desensitization by Fluo-3 AM dye based FLIPR; assay type: functional, cell-based
How it was run: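 HMDMs desensitized with 300 nM C3a at t0, then given test agonist at 10 μM; calcium signal monitored on FLIPR after Fluo-3 AM loading (4 μM, 1 h, 37 °C) in HBSS with 2.5 mM probenecid, 20 mM HEPES, pH 7.4; excitation 495, emission 520 nm.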

[13] = target: T2, C3a anaphylatoxin chemotactic receptor (Homo sapiens); assay: Agonist activity against C3AR in HMDMs assessed as increase in IL-1beta mRNA expression at 300 nM incubated for 30 mins by qRT-PCR method; how it was run: as §1
[14] = target: T2, C3a anaphylatoxin chemotactic receptor (Homo sapiens); assay: Agonist activity against C3AR in HMDMs assessed as increase in IL-1beta mRNA expression at 300 nM incubated for 30 mins in presence of 30 mins pre-treatment with 10 uM (2-(2,2-Diphenylethoxy)acetyl)-L-arginine by qRT-PCR method; how it was run: as §2

**Q.** With `N=C(N)NCCC[C@H](NC(=O)c1nc(C(c2ccccc2)c2ccccc2)[nH]c1-c1ccccc1)C(=O)O` as the compound, how does the EC50 [1] read?
**A.** > 31600 nM

**Q.** And the IC50 [2]?
**A.** 87 nM

**Q.** Which Activity [3] does the source give for `N=C(N)NCCC[C@H](NC(=O)CSCC(c1ccccc1)c1ccccc1)C(=O)O` here?
**A.** inactive

**Q.** And the IC50 [2]?
**A.** 8 nM

**Q.** Which IC50 [4] does the source give for `N=C(N)NCCC[C@H](NC(=O)c1nc(C(c2ccccc2)c2ccccc2)no1)C(=O)O` here?
**A.** 1000 nM

**Q.** And the IC50 [2]?
**A.** 12 nM

**Q.** `N=C(N)NCCC[C@H](NC(=O)CCCC(c1ccccc1)c1ccccc1)C(=O)O` was tested. Which Activity [3] did it give?
**A.** inactive

**Q.** And the IC50 [2]?
**A.** 96 nM

**Q.** What does the source list for `N=C(N)NCCC[C@H](NC(=O)c1noc(C(c2ccccc2)c2ccccc2)n1)C(=O)O`?
**A.** IC50 [4]: 1000 nM; IC50 [2]: 54 nM

**Q.** For `N=C(N)NCCC[C@H](NC(=O)COCC(c1ccccc1)c1ccccc1)C(=O)O`, which IC50 [4] is on record?
**A.** 1260 nM

**Q.** What about the Activity [3] of the same compound?
**A.** inactive

**Q.** What about the IC50 [2] of the same compound?
**A.** 10 nM

**Q.** Which results are given for `Cc1nc(C(c2ccccc2)c2ccccc2)oc1C(=O)N[C@@H](CCCNC(=N)N)C(=O)O`?
**A.** IC50 [4]: 3980 nM; IC50 [2]: 100 nM

**Q.** With `Cc1oc(C(c2ccccc2)c2ccccc2)nc1C(=O)N[C@@H](CCCNC(=N)N)C(=O)O` as the compound, how does the IC50 [2] read?
**A.** 11 nM

**Q.** What about the pEC50 [5] of the same compound?
**A.** Active

**Q.** Which IC50 [2] does the source give for `N=C(N)NCCC[C@H](NC(=O)c1coc(C(c2ccccc2)c2ccccc2)n1)C(=O)O` here?
**A.** 19 nM

**Q.** For `N=C(N)NCCC[C@H](NC(=O)c1nnc(C(c2ccccc2)c2ccccc2)o1)C(=O)O`, which IC50 [4] is on record?
**A.** 19000 nM

**Q.** And the IC50 [2]?
**A.** 967 nM

**Q.** Which EC50 [1] does the source give for `Cc1c(C(=O)N[C@@H](CCCNC(=N)N)C(=O)O)nc(C(c2ccccc2)c2ccccc2)n1C` here?
**A.** 40 nM

**Q.** What about the IC50 [2] of the same compound?
**A.** 31 nM

**Q.** How did the Activity [3] turn out when `N=C(N)NCCC[C@H](NC(=O)CNCC(c1ccccc1)c1ccccc1)C(=O)O` was run?
**A.** inactive

**Q.** What about the IC50 [2] of the same compound?
**A.** 150 nM

**Q.** With `Cc1nc(C(c2ccccc2)c2ccccc2)n(C)c1C(=O)N[C@@H](CCCNC(=N)N)C(=O)O` as the compound, how does the pIC50 [6] read?
**A.** inactive

**Q.** What about the IC50 [2] of the same compound?
**A.** 1140 nM

**Q.** And the pEC50 [5]?
**A.** inactive

**Q.** What does the source list for `N=C(N)NCCC[C@H](NC(=O)c1oc(C(c2ccccc2)c2ccccc2)nc1-c1ccccc1)C(=O)O`?
**A.** IC50 [4]: 2000 nM; IC50 [2]: 110 nM

**Q.** Which results are given for `Cc1[nH]c(C(c2ccccc2)c2ccccc2)nc1C(=O)N[C@@H](CCCNC(=N)N)C(=O)O`?
**A.** EC50 [1]: 25.1 nM; inhibition [7]: inactive; Activity [8]: Active; IC50 [2]: 10 nM; Activity [9]: inactive; Activity [10]: Active; Activity [11]: inactive; Activity [12]: inactive; Activity [13]: Active; Activity [14]: inactive
